Source: PubChem (several laboratories)
NF-kB neuron act = activators of NF-kB expression in neurons, primary screen, cell-based, HTS; human neuronal cells, NF-kB reporter expression; stronger effect = higher value; fold change at 12.5 µM; 1.6% of 190,000 active; AID 1239, 2008; in the data active means fold change above about 3.3
Pf gametocyte = late stage P. falciparum gametocyte viability inhibitors, primary screen, ATP luminescence, HTS; 0.065% of 150,000 active; P. falciparum stage V gametocytes, 24 h; inhibition, % at 10.9 µM;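 active means inhibition above the mean plus 3 SD of compounds within the control limits, set per campaign, cut at about 38% in these data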;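 further: 0% = DMSO wells and 100% = medium only without gametocytes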
APP 5'UTR act = activators of APP 5'UTR luciferase reporter, primary screen, SH-SY5Y cells; SH-SY5Y APP 5'UTR luciferase reporter, luminescence; zero percent = DMSO vehicle wells; AID 1276, 2008; 1% of 190,000 active; activation, % at 2 µM;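 active means activation above a set limit, based on mean plus 3 SD of controls, cut at about 140% in these data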
STAT1 activator = STAT1 signaling activators, primary screen, cell-based, HTS, luciferase reporter | NIH 3T3 STAT1-luciferase reporter, IFN-gamma, luminescence; 100% = IFN-gamma alone, no compound | activation (% of control), % at 5.5 µM | 2.6% of 200,000 active;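 active means activation above the screen-wide mean activation plus 3 SD, cut at about 130% in these data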;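 further: raw ratio to IFN-gamma control signal so 100% means no change and 0% no light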
FLuc inh counter = firefly luciferase enzyme inhibitors, primary screen, artefact control for luciferase-based inhibitor screens, biochemical, luminescence, ATPLite; inhibition, % at 10 µM; 10 min; AID 1006, 2008; 1.5% of 200,000 active;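 active means inhibition above about 50% when tested at 10 µM, limit read from the data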
Target sequence (P08659 whole entry, looked up): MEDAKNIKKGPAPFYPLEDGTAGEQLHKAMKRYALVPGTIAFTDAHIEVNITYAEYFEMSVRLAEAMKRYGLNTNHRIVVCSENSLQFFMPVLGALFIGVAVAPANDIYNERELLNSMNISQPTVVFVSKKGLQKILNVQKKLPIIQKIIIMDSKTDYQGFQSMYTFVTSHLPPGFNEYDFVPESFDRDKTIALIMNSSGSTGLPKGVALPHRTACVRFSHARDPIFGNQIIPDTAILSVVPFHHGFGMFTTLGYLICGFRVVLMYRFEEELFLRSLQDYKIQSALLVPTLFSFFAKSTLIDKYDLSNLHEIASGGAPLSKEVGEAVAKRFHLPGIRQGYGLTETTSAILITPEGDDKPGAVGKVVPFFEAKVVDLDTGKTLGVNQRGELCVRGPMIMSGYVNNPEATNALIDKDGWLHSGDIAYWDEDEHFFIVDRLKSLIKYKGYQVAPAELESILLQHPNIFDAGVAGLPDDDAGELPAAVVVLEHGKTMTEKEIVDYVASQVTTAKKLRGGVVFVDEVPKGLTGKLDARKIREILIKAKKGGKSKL
FLuc stim CS = FLuc activators, initial screening, artefact control for FLuc-dependent activation tests, biochemical, ATPlite luminescence; Luciferin 4-monooxygenase (Photinus pyralis), P08659; ATPlite luciferase biochemical, 10 min; 0 = ATP-free wells, 1 = DMSO control; activation factor at 10 µM; 200,000 tested, under 10 active; AID 1027, 2008;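 active means luciferase activation factor, scaled between plate controls, of at least 2 with compound at 10 µM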
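Material: Luciferase/luciferin reagent mix | Doses: Test compounds dosed from 2 mM stocks in 100% DMSO | Timing: 10 min incubation after luciferase reagent addition, room temperature | Measured by: Luminescence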
STAT1 activ conf = STAT1 signaling activators, confirmation, cell-based, HTS, luciferase reporter. NIH 3T3 STAT1-luciferase reporter, IFN-gamma potentiation, luminescence; 100% = IFN-gamma EC80 alone, no compound. 97% of 1,200 active. AID 1262, 2008. shares compounds with STAT1 activator. activation (% of control), % at 5.7 µM;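 active means activation above a set limit carried over from the earlier primary STAT1 screen, cut at about 140% in these data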;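 further: simple ratio to median IFN-gamma plus DMSO wells so 0% means no light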
NFkB act = NF-kB reporter activators, TNF-alpha stimulated, counter-screen for STAT1 activator project, cell-based, HEK293T, luciferase luminescence; activation (% of control), % at 5.7 µM; 43% of 1,200 active; 100% = TNF-alpha with vehicle only; shares compounds with STAT1 activator;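 active means activation above the mean of solvent-only control wells plus 3 SD, set per campaign, cut at about 130% in these data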;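 further: TNF-alpha given at a submaximal dose yielding about 80% of full reporter signal; values are well signal over median control so 100% means no change and 0% no light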
STAT3 act STAT1c = STAT3 reporter activation by STAT1 hits, confirmation, counter-screen for STAT1 activator project, U3A cells, luciferase, luminescence; shares compounds with STAT1 activator; IL-6; cells lack STAT1; 100 = IL-6 alone, no compound effect; activation (% of control), % at 5.7 µM; 46% of 1,200 active; AID 1316, 2008;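 active means activation above the solvent-only control well mean plus 3 SD, set per plate batch, cut at about 110% in these data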;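 further: 0% = no luminescence and 100% = median IL-6 plus DMSO wells; higher means more STAT3 reporter activation so hits are non-selective activators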
The depositor's hits bear a star; / = not tested or not shown. Hits are enriched below; roughly 3.5% of the tested compounds scored in any of these assays.

SMILES | NF-kB neuron act | Pf gametocyte | APP 5'UTR act | STAT1 activator | FLuc inh counter | FLuc stim CS | STAT1 activ conf | NFkB act | STAT3 act STAT1c
C/C(=N\NC(=O)c1ccc(Br)cc1)c1ccccc1 | 5.69* | / | 96.8 | 158.7* | 49.9 | 0.5 | 194.9* | 128.0 | 109.5
COc1cc(NC(=O)CSc2nc3c(c(=O)[nH]2)CCCC3)cc(OC)c1OC | 0.95 | 8.4 | -7.2 | 91.5 | -5.3 | 1.1 | / | / | /
COc1ccc(Nc2nc(-c3cccs3)cs2)c(OC)c1 | 7.03* | / | 58.8 | 163.9* | 1.5 | 1 | 216.5* | 139.1* | 118.0*
Cn1cc(Cl)c(C(=O)Nc2nc3ccc(Cl)cc3s2)n1 | 3.18 | / | 73.4 | 151.3* | 41.8 | 0.6 | 171.4* | 137.6* | 99.7
Cc1nc2ccc(NC(=O)c3ccc(N4C(=O)CCC4=O)cc3)cc2s1 | 1.15 | -4.5 | 10.7 | 93.6 | -2.0 | 1 | / | / | /
CC(C(=O)NC(C)(C)C)N1C(=O)c2cccc3cccc(c23)C1=O (configuration not stated) | 1.12 | / | 11.7 | 93.4 | -4.4 | 1 | / | / | /
COC(=O)c1ccc(NC(=S)N2CCN(CCO)CC2)cc1 | / | 15.3 | / | / | / | / | / | / | /
CN(C)C(=S)Nc1nc2ccccc2s1 | 9.1* | / | 63.4 | 164.8* | 10.0 | 0.9 | 169.8* | 137.9* | 83.4
Cc1csc(=S)n1-c1ccccc1 | 1.13 | / | -5.3 | 99.4 | -7.0 | 1.1 | / | / | /
CCCCOc1ccc(-c2csc(N)n2)cc1[N+](=O)[O-] | 5.36* | / | 141.5* | 155.9* | 29.5 | 0.7 | 192.4* | 140.8* | 110.4
CCOc1ccc2nc(NC(=S)N(C)C)sc2c1 | 12.3* | 25.3 | 167.1* | 182.9* | 17.7 | 0.8 | 293.2* | 134.1* | 102.9
O=C(CNC(=O)c1nc[nH]c1C(=O)N1CCN(c2ccccc2)CC1)OCc1ccccc1 | / | -2.3 | / | / | / | / | / | / | /
O=C(/C=C/Nc1cccc(F)c1)c1ccco1 | 3.86* | -2.3 | 101.7 | 154.2* | 75.8* | 0.2 | 192.2* | 124.5 | 115.7*
C/C(=N\Nc1nc2ccccc2s1)c1cccs1 | 4.19* | -16.1 | 176.9* | 164.5* | 60.9* | 0.4 | 248.9* | 121.1 | 159.5*
COc1ccccc1Nc1nc(-c2cccs2)cs1 | 5.67* | / | 28.3 | 170.8* | 6.3 | 0.9 | 202.8* | 143.3* | 164.6*
CC(=O)Nc1cccc(/C(C)=N/Nc2nc3ccccc3s2)c1 | 1.09 | 11.4 | 159.6* | 198.0* | 5.3 | 0.9 | 199.9* | 139.2* | 122.0*
Cc1ccc(C(=O)NNC(=O)c2ccc(NC(=O)C(C)(C)C)cc2)cc1 | / | -25.0 | / | / | / | / | / | / | /
Cc1cc(Cl)c(S(=O)(=O)NC(C)C)cc1OCC(N)=O | 0.84 | -3.0 | -14.0 | 93.9 | -6.1 | 1.1 | / | / | /
N/C(=N\OC(=O)c1cccnc1)c1ccc(Cl)cc1Cl | 1.06 | 15.5 | 24.4 | 127.9 | 5.9 | 0.9 | / | / | /
O=C(NC(=S)Nc1ccccn1)c1ccc([N+](=O)[O-])cc1 | 2.08 | -1.3 | 127.4 | 181.8* | 59.4* | 0.4 | 191.2* | 128.0 | 107.3
COc1ccc2nc(Nc3ccc4c(c3)OCO4)sc2c1 | 1.97 | / | 75.5 | 151.9* | 12.7 | 0.9 | 162.1* | 127.8 | 100.1
